Assay [1] has as its system Escherichia coli. In words: Inhibition of Escherichia coli MAT assessed as incorporation of L-[methyl-14C]methionine into S-adenosyl-methionine at 1 mM after 5 to 10 mins by scintillation counting. An outline of the steps: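 Screen: E. coli MAT (0.25 μM) preincubated 20 min at room temperature with 1 mM compound (15% DMSO final) in Tris·Cl pH 8.0/KCl/MgCl2. 1.5 volumes of reagents added (final 0.1 mM ATP, 0.1 mM [14C]methionine, 10 mM MgCl2). Run 5 min at 25° C, stopped with 25 mM EDTA; AdoMet on P-81 filters counted.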

A short description of assay [2]: Inhibition of Escherichia coli MAT assessed as incorporation of L-[methyl-14C]methionine into S-adenosyl-methionine after 5 to 10 mins by scintillation counting. The procedure, abridged: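 Recombinant E. coli MAT (0.3 μM subunits) preincubated 20 min with inhibitor before substrates were added. Assay buffer was 50 mM Tris·Cl pH 8.0, 50 mM KCl, 10 mM MgCl2, 10 mM ATP and 0.5 mM L-[methyl-14C]methionine at 25 °C. Reactions were EDTA-quenched and AdoMet was captured on P-81 filters. Ki came from a nonlinear fit of fractional activity to the tight-binding equation.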

The subject of assay [3] is Escherichia coli. The assay can be described thus: Inhibition of Escherichia coli MAT assessed as incorporation of L-[methyl-14C]methionine into S-adenosyl-methionine at 200 uM after 5 to 10 mins by scintillation counting in presence of ATP treated before addition of methionine. The procedure, abridged: (§1)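 Onset of inhibition: 0.3 μM MAT subunits (0.3 μM inhibitor) or 10 μM enzyme (200 μM inhibitor) incubated in 50 mM Tris·Cl, 50 mM KCl, 10 mM MgCl2 with 10 mM ATP or 1 mM L-methionine where present. Aliquots diluted into assay reagents at set times; [methyl-14C]AdoMet on P-81 filters counted.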

Assay [4] concerns Escherichia coli. The assay can be described thus: Inhibition of Escherichia coli MAT assessed as incorporation of L-[methyl-14C]methionine into S-adenosyl-methionine at 200 uM after 5 to 10 mins by scintillation counting in presence of methionine treated before addition of ATP. The procedure, abridged: as §1
The test system of assay [5] is Escherichia coli. In words: Inhibition of Escherichia coli MAT assessed as time required to achieve half maximal enzyme inhibition at 200 uM after 5 to 10 mins by scintillation counting. The procedure, abridged:
as §1

The test system of assay [6] is Escherichia coli. In words: Inhibition of Escherichia coli MAT assessed as lack of recovery of detectable enzyme activity at 0.3 uM up to 20 mins measured after 24 hrs of dialysis.
For assay [7], the system named is Methanocaldococcus jannaschii. The assay can be described thus: Inhibition of Methanococcus jannaschii MAT at 1 mM treated for 20 mins before addition of substrate. An outline of the steps: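 M. jannaschii MAT (0.3 μM) preincubated 20 min with 0.1–1.0 mM compound, then assayed as for E. coli enzyme (0.1 mM ATP, 0.1 mM [14C]methionine) at 37° C. [14C]AdoMet on P-81 filters counted.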

Assay [8] concerns Escherichia coli. In words: Antibacterial activity against Escherichia coli RP523 at 1 mM after overnight incubation by filter disk method. It counts as functional, organism-based. The procedure, abridged:
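E. coli RP523 (hyperpermeable strain): ~30 μl overnight culture spread on LB agar; 5 mm filter disks soaked with 30 μl of 1 mM compound in DMSO, or DMSO control, placed on lawn. Zone of growth inhibition measured after overnight incubation at 37° C.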

The next assay deals with Saccharomyces cerevisiae. In words: Antifungal activity against Saccharomyces cerevisiae RDY84 at 1 mM after overnight incubation by filter disk method. It counts as functional, organism-based. An outline of the steps: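 S. cerevisiae RDY84 (pdr1Δ pdr3Δ) lawn on YDP agar; 5 mm filter disk soaked with 1 mM compound in DMSO, or DMSO control, placed on freshly spread cells. Zone of growth inhibition measured after overnight incubation at 30° C.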

A further assay deals with NCI60. In words: Growth inhibition of human NCI60 cells up to 100 uM. Type of assay: functional, cell-based. The procedure, abridged: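 Tested by NCI Developmental Therapeutics Program against the 60 tumour cell line panel in its standard protocol, concentrations up to 100 μM.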

Active and inactive are the calls of the source. The rule behind the calls is not given here.

For `Cc1ccc(NC(=O)Nc2cccc(C(F)(F)F)c2)cc1NC(=O)Nc1cccc(C(F)(F)F)c1`, the result with Escherichia coli [1] was inactive.
One may read the Ki as a dissociation constant, usually derived from enzyme kinetics or from competition with a known ligand. On to `NS(=O)(=O)c1ccc(NC(=O)Nc2ccc(Cl)cc2[N+](=O)[O-])cc1`, for which the result in the assay on Escherichia coli [1], in the assay with Escherichia coli [4] and in the assay with Escherichia coli [6] was Active. Further, the Ki in assay [2] was found to be 6.9 nM. Moreover, the result in the assay with Escherichia coli [3], in the assay on Escherichia coli [8] and in the assay with Saccharomyces cerevisiae was inactive. For the same compound, the Activity in the assay on Escherichia coli [5] came to 20 min. The inhibition entry in assay [7] is “inactive”. In addition, the “growth inhibition (GI)” value with NCI60 was “inactive”.

(Values after ChEMBL document CHEMBL1156045, “Discovery of novel types of inhibitors of S-adenosylmethionine synthesis by virtual screening” (J Med Chem, 2009).)
